Results published in ChEMBL document CHEMBL1154054, “Novel 4-(morpholin-4-yl)-N'-(arylidene)benzohydrazides: synthesis, antimycobacterial activity and QSAR investigations” (Eur J Med Chem, 2009).

Assays:
Format in all cases: functional
Set-up in all cases: scale not given: the % may be the effect or the level left
[1] = tested on: Mycobacterium tuberculosis; assay: Antimycobacterial activity against Mycobacterium tuberculosis H37Rv assessed as reduction in relative light units at 0.05 ug/ml after 72 hrs by LRP assay
Summary of the method: (§1)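 Luciferase reporter phage assay on M. tuberculosis (H37Rv, or clinical isolates resistant to S, H, R and E). Each sample had two drug-free controls and four drug concentrations, incubated 72 h at 37 °C. High-titer phAE129 phage plus 0.1 M CaCl₂ was added, then 4 h at 37 °C. Equal volume D-luciferin (0.3 mM, pH 4.5 citrate) was added; RLU integrated 10 s, duplicate mean; % RLU reduction vs control.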

[2] = tested on: Mycobacterium tuberculosis; assay: Antimycobacterial activity against Mycobacterium tuberculosis H37Rv assessed as reduction in relative light units at 0.5 ug/ml after 72 hrs by LRP assay; summary of the method: as §1
[3] = tested on: Mycobacterium tuberculosis; assay: Antimycobacterial activity against Mycobacterium tuberculosis H37Rv assessed as reduction in relative light units at 5 ug/ml after 72 hrs by LRP assay; summary of the method: as §1
[4] = tested on: Mycobacterium tuberculosis; assay: Antimycobacterial activity against Mycobacterium tuberculosis H37Rv assessed as reduction in relative light units at 10 ug/ml after 72 hrs by LRP assay; summary of the method: as §1

Cc1ccc(/C=N/NC(=O)c2ccc(N3CCOCC3)cc2)cc1 was tested, and the Activity [1] was 24.19%, the Activity [2] was 97.29% and the Activity [3] was 97.75%. The Activity [4] was 98.18%.
COc1cc(/C=N/NC(=O)c2ccc(N3CCOCC3)cc2)cc(OC)c1OC was tested, and the Activity [1] was 49.68%, the Activity [2] was 96.51% and the Activity [3] was 97.59%. For the same molecule, the Activity [4] was 97.77%.
Molecule O=C(N/N=C1\C=CCO1)c1ccc(N2CCOCC2)cc1 has an Activity [1] of 15.04%, an Activity [2] of 96.9% and an Activity [3] of 98.41%. It also gave an Activity [4] of 97.55%.
O=C(N/N=C/c1ccc(F)cc1)c1ccc(N2CCOCC2)cc1 showed an Activity [1] of 96.78%, an Activity [2] of 98.22% and an Activity [3] of 98.98%. For the same molecule, the Activity [4] was 99.09%.
With O=C(N/N=C/c1ccc(O)cc1)c1ccc(N2CCOCC2)cc1 the Activity [1] was 51.79%, the Activity [2] was 77.81% and the Activity [3] was 97.53%. The Activity [4] was 97.24%.
In the case of COc1ccc(/C=N/NC(=O)c2ccc(N3CCOCC3)cc2)cc1, the Activity [1] is reported as 30.04%, the Activity [2] is reported as 96.24% and the Activity [3] is reported as 98.1%. The Activity [4] was 97.18%.
Work on O=C(N/N=C/c1cccc([N+](=O)[O-])c1)c1ccc(N2CCOCC2)cc1 yielded an Activity [1] of 9.118%, an Activity [2] of 98.04% and an Activity [3] of 98.4%. The Activity [4] was 98.4%.
In the case of O=C(N/N=C/c1ccc(Cl)cc1)c1ccc(N2CCOCC2)cc1, the Activity [1] is reported as 78.09%, the Activity [2] is reported as 98.02% and the Activity [3] is reported as 98.38%. For the same molecule, the Activity [4] was 99.26%.
O=C(N/N=C\C=C\c1ccccc1)c1ccc(N2CCOCC2)cc1 gave an Activity [1] of 63.16%, an Activity [2] of 98.96% and an Activity [3] of 97.82%. The Activity [4] was 97.32%.
CN(C)c1ccc(/C=N/NC(=O)c2ccc(N3CCOCC3)cc2)cc1 gave an Activity [1] of 20.85%, an Activity [2] of 98.09% and an Activity [3] of 98.49%. For the same molecule, the Activity [4] was 98.82%.
With NNC(=O)c1ccncc1 [ISONIAZID] the Activity [1] was 96%, the Activity [2] was 98.42% and the Activity [3] was 99.01%. It also gave an Activity [4] of 98.99%.
